Results published in ChEMBL document CHEMBL1157772, “In vitro cytotoxic activity of isolated acridones alkaloids from Zanthoxylum leprieurii Guill. et Perr” (Bioorg Med Chem, 2010).

Legend:
Assay type in all cases: functional, cell-based
A549 = assay: Cytotoxicity against human A549 cells after 48 hrs by resazurin reduction assay; settings: A549, 48 h
How it was run: (§1)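 Cell lines from ATCC, grown in MEM with Earle's salts, 10% fetal calf serum, vitamins, sodium pyruvate, non-essential amino acids, penicillin/streptomycin, at 37 °C, 5% CO2. Cells (5 × 10^3/well) adhered 16 h, then exposed 48 h to increasing concentrations in medium with 0.25% (v/v) final DMSO. Resazurin reduction read by fluorescence (ex 530/em 590 nm). IC50 as mean ± SD, two experiments in triplicate.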

DLD-1 = assay: Cytotoxicity against human DLD1 cells after 48 hrs by resazurin reduction assay; settings: DLD-1, 48 h; how it was run: as §1
[1] = Cytotoxicity against human WS1 cells after 48 hrs by resazurin reduction assay; settings: WS1, 48 h; how it was run: as §1

Row | Compound | IC50 (A549) | IC50 (DLD-1) | IC50 [1]
1 | COc1c(O)cc2c(c1OC)c(=O)c1ccccc1n2C | 52 µM | 77 µM | 74 µM
2 | COc1cc(O)c2c(=O)c3ccccc3n(C)c2c1 | 31 µM | 27 µM | 51 µM
3 | COc1cc(O)c(OC)c2c1c(=O)c1ccccc1n2C | > 100 µM | > 100 µM | > 100 µM
4 | CCCCCCCCCCCCCCCCCCCCCCCC(=O)NCCc1ccc(O)cc1 | > 100 µM | > 100 µM | > 100 µM
5 | COc1cc2c(c(O)c1OC)c(=O)c1ccccc1n2C [ARBORININE] | 35 µM | 74 µM | 56 µM
6 | COc1cc([C@@H]2c3cc4c(cc3[C@@H](O[C@@H]3O[C@@H]5CO[C@@H](C)O[C@H]5[C@H](O)[C@H]3O)[C@H]3COC(=O)[C@H]23)OCO4)cc(OC)c1O [ETOPOSIDE] | 16 µM | 10 µM | 4.3 µM
7 | COc1ccc([C@@H]2CC(=O)c3c(O)cc(O[C@@H]4O[C@H](CO[C@@H]5O[C@@H](C)[C@H](O)[C@@H](O)[C@H]5O)[C@@H](O)[C@H](O)[C@H]4O)cc3O2)cc1O [HESPERIDIN] | > 100 µM | > 100 µM | > 100 µM
8 | COc1cc2ccc(=O)oc2cc1OC [SCOPARONE] | > 100 µM | > 100 µM | > 100 µM
9 | COc1cc(O)cc2c1c(=O)c1ccccc1n2C [TEGERRARDIN A] | 36 µM | 71 µM | 42 µM
